RAD54 branch = inhibitors of human RAD54 branch migration, primary screen, biochemical, fluorescence, single point; DNA repair and recombination protein RAD54-like (Homo sapiens), Q92698; RAD54 Holliday junction branch migration, FAM/BHQ fluorescence; inhibition, % at 10.4 µM; 360,000 tested, 0.14% active; AID 602329, 2012;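 active = mean normalized replicate activity at least 40 and at least half of replicates scoring 40 or more; inconclusive = only one of the two criteria met; inactive = mean below 40 and under half of replicates reaching 40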;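 also: 0% = median of neutral control wells and 100% = median of positive control wells; inhibitors cause a drop in the FAM fluorescence signal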
FN deposition inh = inhibitors of fibronectin matrix deposition, primary screen, AH1F cells, Alexa488-fibronectin fluorescence, plate reader; AID 743247, 2014; AH1F fibroblasts, overnight; inhibition, % at 12.6 µM; 350,000 tested, 0.086% active;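 active = mean inhibition across replicates of 30% or more, regardless of how many single replicates reach that level; inconclusive = mean under 30% yet at least half of replicates reach 30%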;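 also: positive control wells lacked labelled fibronectin entirely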
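Assay system: AH1F fibroblasts assembling fluorescent fibronectin matrix; Amount: 10000 AH1F cells per well; Buffer or medium: DMEM, 2% serum; Probe or stimulus: Alexa488-fibronectin, 24 nM final in well; Doses: single compound dose, delivered by pin transfer; Incubation: 1 h adhesion, overnight exposure; Measured by: fluorescence 485/525 nm; Read-out: fibronectin deposition inhibition.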
PAX8 inh HTS = inhibitors of PAX8-driven TPO luciferase reporter, primary screen, RMG-I cells, single concentration | SteadyGlo, 24 h | inhibition, % at 12.6 µM | 360,000 tested, 1.2% active;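 active = mean replicate inhibition at least 60% with every replicate also reaching 60%; inconclusive = only one of the two criteria is met; inactive = mean below 60% and not all replicates reaching 60%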;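 also: luciferase light reporting Pax8 driven TPO promoter activity; plate controls were median of neutral control wells for no effect and mitoxantrone controls for full effect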
RAD52 anneal inh = RAD52 DNA annealing inhibitors, primary screen, biochemical, FRET, single point, set 2; DNA repair protein RAD52 homolog (Homo sapiens), P43351; inhibition, % at 18.7 µM; recombinant RAD52 DNA annealing, FRET fluorescence; 360,000 tested, 0.46% active;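 active = every replicate showing at least 50% inhibition; inconclusive = mean inhibition at least 50% but not in every replicate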
Target sequence (P43351 whole entry, looked up): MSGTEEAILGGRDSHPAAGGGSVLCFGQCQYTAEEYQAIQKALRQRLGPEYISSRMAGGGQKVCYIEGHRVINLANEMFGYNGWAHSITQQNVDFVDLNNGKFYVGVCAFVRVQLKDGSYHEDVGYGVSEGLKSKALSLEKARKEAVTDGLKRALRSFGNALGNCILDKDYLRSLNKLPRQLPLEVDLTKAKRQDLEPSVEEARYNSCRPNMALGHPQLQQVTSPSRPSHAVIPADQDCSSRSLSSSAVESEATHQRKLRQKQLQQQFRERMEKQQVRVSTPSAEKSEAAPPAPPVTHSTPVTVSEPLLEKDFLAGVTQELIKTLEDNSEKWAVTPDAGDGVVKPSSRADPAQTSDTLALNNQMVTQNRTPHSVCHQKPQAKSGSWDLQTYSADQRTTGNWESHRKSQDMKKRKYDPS
Active calls of the source: *; ? = inconclusive; / = no result shown. Only some compounds are listed: those with a hit (about 1.3% of all), similar ones and a draw of the others.

SMILES | RAD54 branch | FN deposition inh | PAX8 inh HTS | RAD52 anneal inh
CCCCCCN(C(=O)CCCCCN1C(=O)NC(c2ccc(-c3ccccc3)cc2)C(C(=O)OCc2ccccc2)=C1C)C(C(=O)NCCCC)c1ccccc1 (centres undefined) | / | -23.1 | 32.1 | -10.3
O=C(O)c1ccc(N=NNc2cccc([N+](=O)[O-])c2)cc1 | 2.2 | 2.1 | -87.1 | -9.0
CCOc1ccc(NCc2cccn2-c2nnc(N3CCC(C(=O)NCCCN4C(C)CCCC4C)CC3)s2)cc1 (centres undefined) | 15.6 | 25.3 | 9.7 | 64.4*
C#CC[N+](C)(C)CCCCCCCCCC | -15.0 | 21.6 | 19.8 | 8.2
CC(C)(C)c1nc(NCCO)c2nnn(Cc3ccccc3)c2n1 | 1.4 | 0.2 | 31.3 | 2.6
COc1ccc(NC(=O)Nc2ccc3c(c2)C(=O)N([C@@H](C)CO)C[C@H](C)[C@@H](CN(C)Cc2ccc(C(F)(F)F)cc2)OCCCC[C@@H](C)O3)cc1 | -5.0 | -1.0 | 68.7* | -63.2
COc1ccc(C(NC(=O)C2CCN(Cc3ccc(Oc4ccccc4)cc3)CC2)c2ccccc2C)cn1 (centres undefined) | 7.8 | -2.5 | 63.0* | 48.8
CCN1CCN(c2sc(S(C)(=O)=O)nc2S(=O)(=O)c2ccc(C)cc2)CC1 | 6.2 | -0.9 | 71.0* | -4.6
COc1cccc(-c2ccc3c(c2)[C@H]2[C@H](CCN2C(=O)NC2CCCCC2)[C@H](CO)N3C)c1 | / | -3.8 | 65.7* | 35.0
COC(=O)c1ccc2nc(Nc3nc4ccc(F)cc4s3)sc2c1 | -4.7 | -6.1 | 79.7* | -11.0
COCCNC(=O)/C(C#N)=C/C=C/c1ccccc1[N+](=O)[O-] | / | / | 80.1* | -2.1
Cc1ccc(-c2ccc([C@H]3[C@@H](CO)N4CCCCN(C(=O)c5ccc(F)cc5)C[C@H]34)cc2)cc1 | 13.8 | / | 73.0* | -6.9
CN1c2ccc(C3=CCCCC3)cc2[C@H]2[C@H](CCN2C(=O)C2CC2)[C@@H]1CO | / | / | 99.5* | -63.9
Cc1cccc(NC(=O)c2ccc(C3SCC(=O)N3CCc3ccccc3)cc2)c1 (centres undefined) | 2.7 | 32.6* | 17.2 | -3.8
Cc1ccnc2c1ccc1c(C)ccnc12 | 15.4 | / | / | /
C[C@H](CO)N1C[C@H](C)[C@H](CN(C)C(=O)c2ccccc2)Oc2cc(/C=C/c3ccccc3)ccc2S1(=O)=O | -3.6 | -17.2 | 40.3 | 9.1
COc1ccc(C2=NNC(=Nc3cc(S(=O)(=O)N(C)C)ccc3C)SC2)c(OC)c1 | 1.7 | -6.2 | 103.2* | -14.5
c1ccc(-c2cn(C[C@H]3CC[C@@H]([C@@H]4CC[C@H](Cn5cc(-c6ccccn6)nn5)O4)O3)nn2)nc1 | -3.8 | -12.5 | -11.4 | -1.6
Cc1ccc(S(=O)(=O)N(C)C[C@@H]2OCCCC[C@@H](C)Oc3ccc(NS(=O)(=O)c4cccs4)cc3C(=O)N([C@H](C)CO)C[C@@H]2C)cc1 | 6.0 | -2.7 | 7.4 | -25.3
COc1ccc(OC)c(NC(=O)C2CC(=O)N(c3ccccc3)C2)c1 (centres undefined) | -6.6 | / | / | /
CC(=O)/C=C/n1c(=S)oc2ccccc21 | / | -8.2 | 113.5* | -1.7

Screening results (PubChem)
